Measurements as given in ChEMBL document CHEMBL3817745, “Structure-Activity Relationship for the 4(3H)-Quinazolinone Antibacterials” (J Med Chem, 2016).
≈ marks a conversion by molar mass, not a printed value. Calls of active or inactive are those of the source. The rule behind the calls is not given here.

What was measured:
[1] = Protein binding in human plasma at 10 uM after 6 hrs by UPLC based equillibrium dialysis method; assay type: ADME, cell-free; settings: read-out: PPB (converted)
[2] = AUC (0 to last) in ICR mouse peritonitis model infected with methicillin resistant Staphylococcus aureus ATCC 27660 at 10 mg/kg, iv administered as single dose measured up to 8 hrs by UPLC analysis; assay type: ADME, organism-based; design: dose 10 mg/kg, time 0 - last, route intravenous; settings: ICR, in vivo
In short: (§1)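 Fast PK: female ICR mice (n = 2 per time point) given single tail-vein iv injection at 5, 10 or 20 mg/kg in 25% DMSO/65% propylene glycol/10% water (2.5, 5 or 10 mg/mL); terminal cardiac blood at 5 min, 40 min, 2, 4, 8 h; plasma analysed by UPLC with internal standard calibration.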

[3] = Clearance in ICR mouse peritonitis model infected with methicillin resistant Staphylococcus aureus ATCC 27660 at 10 mg/kg, iv administered as single dose measured up to 8 hrs by UPLC analysis; assay type: ADME, organism-based; settings: in vivo; in short: as §1
[4] = tested on: HepG2; experiment: Cytotoxicity against human HepG2 cells incubated for 16 hrs by XTT assay; assay type: cell-based; settings: HepG2, 16 h
In short: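 HepG2 cells were tested with an XTT viability read-out, in triplicate. IC50 was obtained by nonlinear regression.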

[5] = tested on: Staphylococcus aureus; experiment: Antibacterial activity against methicillin resistant Staphylococcus aureus ATCC 27660 infected in iv dosed ICR mouse model of peritonitis assessed as mouse survival administered at 30 mins and 4.5 hrs post infection measured for 48 hrs; assay type: functional; settings: ATCC 27660, iv
[6] = Hemolytic activity against human RBC at 64 ug/ml relative to control; assay type: ADME, cell-based, Erythrocyte; settings: red blood cells, read-out: Activity
In short: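 Hemolysis was measured at a fixed 64 μg/mL on a 10% red-cell suspension from heparinized human blood. Triton-X served as the positive control, and results are given as percent hemolysis.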

[7] = tested on: Staphylococcus aureus; experiment: Antibacterial activity against mecA-positive multidrug resistant Staphylococcus aureus COL NRS100 incubated for 16 to 20 hrs by microdilution method; assay type: functional
[8] = tested on: Staphylococcus aureus; experiment: Antibacterial activity against mecA-positive multidrug resistant Staphylococcus aureus NRS119 incubated for 16 to 20 hrs by microdilution method; assay type: functional
[9] = tested on: Staphylococcus aureus; experiment: Antibacterial activity against mecA-positive multidrug resistant Staphylococcus aureus NRS120 incubated for 16 to 20 hrs by microdilution method; assay type: functional
[10] = tested on: Staphylococcus aureus; experiment: Antibacterial activity against vancomycin/methicillin-resistant Staphylococcus aureus VRS1 clinical isolate incubated for 16 to 20 hrs by microdilution method; assay type: functional
[11] = tested on: Staphylococcus aureus; experiment: Antibacterial activity against vancomycin/methicillin-resistant Staphylococcus aureus VRS2 clinical isolate incubated for 16 to 20 hrs by microdilution method; assay type: functional
[12] = tested on: Staphylococcus epidermidis; experiment: Antibacterial activity against Staphylococcus epidermidis ATCC 35547 incubated for 16 to 20 hrs by microdilution method; assay type: functional
In short: (§2)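 CLSI broth microdilution. 2-fold serial dilutions were made in cation-adjusted Mueller–Hinton broth, with 5% lysed horse blood added for Streptococcus strains, in triplicate. Inoculum 5×10^5 CFU/mL. Plates incubated 36 °C for 16–20 h. MIC taken as the lowest concentration visibly inhibiting growth.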

[13] = tested on: Staphylococcus haemolyticus; experiment: Antibacterial activity against Staphylococcus haemolyticus ATCC 29970 incubated for 16 to 20 hrs by microdilution method; assay type: functional
[14] = tested on: Streptococcus oralis; experiment: Antibacterial activity against Streptococcus oralis ATCC 9811 incubated for 16 to 20 hrs by microdilution method; assay type: functional; in short: as §2
[15] = tested on: Streptococcus pyogenes; experiment: Antibacterial activity against Streptococcus pyogenes ATCC 49399 incubated for 16 to 20 hrs by microdilution method; assay type: functional; in short: as §2
[16] = tested on: Bacillus cereus; experiment: Antibacterial activity against Bacillus cereus ATCC 13061 incubated for 16 to 20 hrs by microdilution method; assay type: functional; in short: as §2
[17] = tested on: Bacillus licheniformis; experiment: Antibacterial activity against Bacillus licheniformis ATCC 12759 incubated for 16 to 20 hrs by microdilution method; assay type: functional; in short: as §2
[18] = tested on: Enterococcus faecalis; experiment: Antibacterial activity against methicillin-susceptible Enterococcus faecalis ATCC 29212 incubated for 16 to 20 hrs by microdilution method; assay type: functional; in short: as §2
[19] = tested on: Enterococcus faecalis; experiment: Antibacterial activity against vancomycin-resistant Enterococcus faecalis 99 clinical isolate incubated for 16 to 20 hrs by microdilution method; assay type: functional
[20] = tested on: Enterococcus faecium; experiment: Antibacterial activity against Enterococcus faecium NCTC 7171 incubated for 16 to 20 hrs by microdilution method; assay type: functional; in short: as §2
[21] = tested on: Staphylococcus aureus; experiment: […] activity against multidrug resistant Staphylococcus aureus ATCC 27660; assay type: functional; settings: read-out: MBC99.9
[22] = tested on: Staphylococcus aureus; experiment: […] activity against methicillin-resistant Staphylococcus aureus NRS70; assay type: functional; settings: read-out: MBC99.9
[23] = Oral bioavailability in ICR mouse peritonitis model infected with methicillin resistant Staphylococcus aureus ATCC 27660 at 10 mg/kg administered as single dose through gavage by UPLC analysis; assay type: ADME, organism-based; settings: ICR, in vivo
In short: (§3)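 Female ICR mice, single 10 mg/kg oral gavage in 25% DMSO/55% propylene glycol/20% PBS (2.5 mg/mL); n = 3 per time point; terminal blood 0.5–30 h; plasma protein-precipitated with acetonitrile containing internal standard, quantified by UPLC-UV or MRM against mouse-plasma calibration curve (0–50 μg/mL).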

[24] = AUC (0 to last) in ICR mouse peritonitis model infected with methicillin resistant Staphylococcus aureus ATCC 27660 at 10 mg/kg, po administered as single dose through gavage measured after 30 hrs by UPLC analysis; assay type: ADME, organism-based; design: dose 10 mg/kg, time 0 - last, route oral; settings: ICR, in vivo; in short: as §3
[25] = AUC (0 to infinity) in ICR mouse peritonitis model infected with methicillin resistant Staphylococcus aureus ATCC 27660 at 10 mg/kg, iv administered as single dose by UPLC analysis; assay type: ADME, organism-based; design: dose 10 mg/kg, time infinity, route intravenous; settings: ICR, in vivo
[26] = AUC (0 to infinity) in ICR mouse peritonitis model infected with methicillin resistant Staphylococcus aureus ATCC 27660 at 10 mg/kg, po administered as single dose through gavage by UPLC analysis; assay type: ADME, organism-based; design: dose 10 mg/kg, route oral, time infinity; settings: ICR, in vivo; in short: as §3
[27] = Cmax in ICR mouse peritonitis model infected with methicillin resistant Staphylococcus aureus ATCC 27660 at 10 mg/kg, po administered as single dose through gavage measured at 1 hr post dose by UPLC analysis; assay type: ADME, organism-based; design: dose 10 mg/kg, route oral; settings: in vivo
[28] = tested on: Mus musculus; experiment: Tmax in ICR mouse peritonitis model infected with methicillin resistant Staphylococcus aureus ATCC 27660 at 10 mg/kg, po administered as single dose through gavage by UPLC analysis; assay type: ADME, organism-based; settings: in vivo; in short: as §3
[29] = Volume of distribution in ICR mouse peritonitis model infected with methicillin resistant Staphylococcus aureus ATCC 27660 at 10 mg/kg, iv administered as single dose measured up to 24 hrs by UPLC analysis; assay type: ADME, organism-based; settings: ICR, in vivo
[30] = Terminal half life in ICR mouse peritonitis model infected with methicillin resistant Staphylococcus aureus ATCC 27660 at 10 mg/kg, iv administered as single dose by UPLC analysis; assay type: ADME, organism-based; settings: ICR, in vivo, read-out: beta t1/2
[31] = Terminal half life in ICR mouse peritonitis model infected with methicillin resistant Staphylococcus aureus ATCC 27660 at 10 mg/kg, po administered as single dose through gavage by UPLC analysis; assay type: ADME, organism-based; settings: ICR, in vivo, read-out: beta t1/2; in short: as §3
[32] = tested on: Staphylococcus aureus; experiment: Antibacterial activity against methicillin-resistant Staphylococcus aureus NRS70 in ICR mouse neutropenic thigh infection model assessed as reduction in bacterial load at 20 mg/kg, sc tid administered every 8 hrs starting from 1 hr post infection and measured 7 hrs post last dose; assay type: functional, organism-based
In short: (§4)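 Female ICR mice (n = 8 per group) made neutropenic with ip cyclophosphamide 200 mg/kg at 4 days and 1 day pre-infection; 100 μL NRS70 (~1×10^6 CFU/mL in brain–heart infusion) injected im into right thigh; sc doses at 1, 9, 17 h; thighs harvested at 24 h, homogenized, plated in triplicate on LB agar; log10 CFU/g.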

[33] = Plasma concentration in ICR mouse neutropenic thigh model of methicillin-resistant Staphylococcus aureus NRS70 infection at 20 mg/kg, sc tid administered every 8 hrs starting from 1 hr post infection and measured 7 hrs post last dose by UPLC analysis; assay type: ADME, organism-based
In short: (§5)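 Neutropenic thigh model (cyclophosphamide 200 mg/kg ip, NRS70 im), sc doses at 1, 9 and 17 h; at 24 h cardiac blood and uninfected thigh taken (n = 8 per group); thigh homogenate supernatant and plasma acetonitrile-quenched with internal standard, analysed by UPLC with MRM detection.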

[34] = Drug level in uninfected thighs of ICR mouse neutropenic thigh model of methicillin-resistant Staphylococcus aureus NRS70 infection at 20 mg/kg, sc tid administered every 8 hrs starting from 1 hr post infection and measured 7 hrs post last dose by UPLC analysis; assay type: ADME, organism-based; settings: read-out: Drug uptake; in short: as §5
[35] = tested on: Klebsiella pneumoniae; experiment: Antibacterial activity against Klebsiella pneumoniae ATCC 700603 incubated for 16 to 20 hrs by microdilution method; assay type: functional; in short: as §2
[36] = tested on: Acinetobacter baumannii; experiment: Antibacterial activity against Acinetobacter baumannii ATCC 17961 incubated for 16 to 20 hrs by microdilution method; assay type: functional; in short: as §2
[37] = tested on: Pseudomonas aeruginosa; experiment: Antibacterial activity against Pseudomonas aeruginosa […] incubated for 16 to 20 hrs by microdilution method; assay type: functional; in short: as §2
[38] = tested on: Escherichia coli; experiment: Antibacterial activity against Escherichia coli ATCC 25922 incubated for 16 to 20 hrs by microdilution method; assay type: functional; in short: as §2
[39] = tested on: Klebsiella aerogenes; experiment: Antibacterial activity against Enterobacter aerogenes ATCC 35029 incubated for 16 to 20 hrs by microdilution method; assay type: functional; in short: as §2
[40] = tested on: Staphylococcus aureus; experiment: […] activity against methicillin-susceptible Staphylococcus aureus ATCC 29213; assay type: functional; settings: read-out: MBC99.9
[41] = tested on: Staphylococcus aureus; experiment: Antibacterial activity against methicillin-resistant Staphylococcus aureus NRS70 in ICR mouse neutropenic thigh infection model assessed as reduction in bacterial load at 10 mg/kg, sc tid administered every 8 hrs starting from 1 hr post infection and measured 7 hrs post last dose; assay type: functional, organism-based; in short: as §4
[42] = tested on: Plasma; experiment: Drug level in plasma of ICR mouse neutropenic thigh model of methicillin-resistant Staphylococcus aureus NRS70 infection at 10 mg/kg, sc tid administered every 8 hrs starting from 1 hr post infection and measured 7 hrs post last dose by UPLC analysis; assay type: ADME, organism-based; settings: in vivo, BLD = below limit of detection; in short: as §5
[43] = Drug level in uninfected thighs of ICR mouse neutropenic thigh model of methicillin-resistant Staphylococcus aureus NRS70 infection at 10 mg/kg, sc tid administered every 8 hrs starting from 1 hr post infection and measured 7 hrs post last dose by UPLC analysis; assay type: ADME, organism-based; settings: in vivo, BLD = below limit of detection; in short: as §5

N#Cc1ccc(/C=C/c2nc3ccccc3c(=O)n2-c2cccc(C(=O)O)c2)cc1
fraction unbound at 6 h, 10 µM [1]: 0.035
AUC(0-t) at 8 h [2]: 19700 ng·h/mL
clearance [3]: 6.9 mL/min/kg
IC50 [4]: 62.9 µg/mL (≈ 160 µM)
ED50 [5]: 9.4 mg/kg
hemolysis at 64 ug/ml [6]: < 1%
MIC [7]: 16 µg/mL (≈ 40.7 µM)
MIC [8]: 8 µg/mL (≈ 20.3 µM)
MIC [9]: 8 µg/mL (≈ 20.3 µM)
MIC [10]: 16 µg/mL (≈ 40.7 µM)
MIC [11]: 2 µg/mL (≈ 5.08 µM)
MIC [12]: 1 µg/mL (≈ 2.54 µM)
MIC [13]: 1 µg/mL (≈ 2.54 µM)
MIC [14]: > 128 µg/mL
MIC [15]: > 128 µg/mL
MIC [16]: > 128 µg/mL
MIC [17]: > 128 µg/mL
MIC [18]: > 128 µg/mL
MIC [19]: > 128 µg/mL
MIC [20]: > 128 µg/mL
MBC [21]: 64 µg/mL (≈ 163 µM)
MBC [22]: 32 µg/mL (≈ 81.3 µM)
bioavailability [23]: 50%
AUC(0-t) at 30 h [24]: 6800 ng·h/mL
AUC(0-inf) [25]: 24300 ng·h/mL
AUC(0-inf) [26]: 12300 ng·h/mL
Cmax [27]: 1300 ng/mL
Tmax [28]: 1 h
Vd [29]: 0.3 L/kg
half-life [30]: ≥ 20 h
half-life [31]: > 20 h
Activity [32]: inactive
concentration at 7 h [33]: 1130 ng/mL
concentration at 7 h [34]: 24 ng/mL
MIC [35]: ≥ 16 µg/mL
MIC [36]: ≥ 16 µg/mL
MIC [37]: ≥ 16 µg/mL
MIC [38]: ≥ 16 µg/mL
MIC [39]: ≥ 16 µg/mL

CC(=O)NC[C@H]1CN(c2ccc(N3CCOCC3)c(F)c2)C(=O)O1 [LINEZOLID]
MIC [8]: 32 µg/mL (≈ 94.9 µM)
MIC [9]: 32 µg/mL (≈ 94.9 µM)
MIC [12]: 1 µg/mL (≈ 2.96 µM)
MIC [13]: 2 µg/mL (≈ 5.93 µM)
MIC [20]: 2 µg/mL (≈ 5.93 µM)
MBC [40]: 16 µg/mL (≈ 47.4 µM)
MBC [21]: 16 µg/mL (≈ 47.4 µM)
MBC [22]: 8 µg/mL (≈ 23.7 µM)
Activity [41]: Active
Cp [42]: BLD
Drug uptake [43]: BLD
